The list is not random: actives were taken first. Their share in the collection is about 3.7%.
KCNK3 inh = human KCNK3 channel inhibition, primary screen. O14649. CHO-KCNK3 thallium flux, FluxOR fluorescence; hits give low values. B-score at 10 µM. hit rate 0.84% among 340,000. AID 602410;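 active means B-score under library mean minus 4 SD, starting fluorescence ratio at most library mean plus 5 SD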;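 further: more negative B-score means stronger inhibition of thallium flux through KCNK3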
KCNK9 block = human KCNK9 channel inhibition. Q9NPC2. HEK293 KCNK9, FluxOR thallium flux fluorescence; hits give low values. B-score at 10 µM. hit rate 1.2% among 310,000. AID 488922;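 active means ratio B-score over 3 SD below the library mean, with starting fluorescence within 5 SD of its mean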;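 further: negative B-score means less thallium flux so channel inhibition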
Target sequence (Q9NPC2 whole entry, looked up): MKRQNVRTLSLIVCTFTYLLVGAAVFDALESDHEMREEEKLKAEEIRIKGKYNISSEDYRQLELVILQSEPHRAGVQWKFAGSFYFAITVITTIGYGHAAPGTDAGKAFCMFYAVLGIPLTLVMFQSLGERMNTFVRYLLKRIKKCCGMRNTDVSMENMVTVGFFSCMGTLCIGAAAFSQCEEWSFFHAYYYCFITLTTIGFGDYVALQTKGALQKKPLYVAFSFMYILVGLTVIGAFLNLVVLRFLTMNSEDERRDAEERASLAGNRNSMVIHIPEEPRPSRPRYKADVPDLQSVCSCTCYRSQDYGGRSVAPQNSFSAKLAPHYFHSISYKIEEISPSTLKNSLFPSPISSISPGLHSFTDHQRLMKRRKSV
KCNQ1 inh = blocks the human KCNQ1 potassium channel; CHO-K1 KCNQ1, FluxOR thallium flux fluorescence; hits give high values; hit rate 1.3% among 310,000; AID 2642; B-score at 10 µM;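 active means compounds whose thallium flux B-score, printed positive for inhibition, exceeds three library SD while starting fluorescence stays within three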;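 further: channel opened by potassium depolarization with thallium stimulus after 20 min compound exposure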
hERG rescue = shields human hERG channel from block by proarrhythmic agents. CHO-hERG, FluxOR thallium flux, dofetilide IC70 present. activation (rescue from dofetilide block), less the hit threshold, % at 10 µM. AID 1511. Q12809. hit rate 0.51% among 310,000;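 active means activation above the mean of controls blocked by dofetilide plus 5 SD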;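 further: thallium influx through hERG after potassium depolarization seen as dye fluorescence rise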
KCNQ1 pot = potentiates or activates the human KCNQ1 potassium channel. hit rate 0.35% among 310,000. P51787. CHO-K1 KCNQ1, thallium flux FluxOR fluorescence; hits give high values. B-score at 10 µM;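 active means fluorescence ratio B-score, a plate-corrected score, at least three library SD, with initial intensity B-score within 5 SD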
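Medium – assay buffer, equal DMSO in all wells · Material – CHO-K1 cell line with stable KCNQ1 potassium channel expression · Signal – kinetic FluxOR thallium fluorescence, 10-s 1-Hz baseline, 110-s post-stimulus read · Compound – single concentration per compound, DMSO matched to controls · Schedule – 37 °C overnight plating, 90-min dark dye load, 20-min compound pretreatment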
Kir21 inh = blocks the mouse Kir2.1 inward-rectifier potassium channel. P35561. HEK293-Kir2.1, FluxOR thallium flux fluorescence; hits give low values. B-score at 10 µM. hit rate 0.85% among 310,000;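 active means fluorescence ratio B-score at or below minus 3 SD of library scores, with starting-brightness B-score within 2 SD, cut at about -4.2 in these data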;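 further: channel flux triggered by added potassium and thallium sulfate stimulus; B-score of peak minus minimum fluorescence over baseline after thallium stimulus; more negative B-score means stronger Kir2.1 block with less thallium influx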
KCNK9 inh conf = confirmation of human KCNK9 potassium channel inhibitors | inhibition, % at 10 µM | AID 492992 | hit rate 43% among 4,900 | shares compounds with KCNK9 block | HEK293 KCNK9 cells, FluxOR thallium flux fluorescence;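 active means thallium signal inhibited by more than 5 SD of the compound-free buffer control wells, on both duplicate plates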
Kir2-1 spec = mouse Kir2.1 off-target activity of KCNK9 modulators. shares compounds with KCNK9 block. Kir2.1 cells, FluxOR thallium flux fluorescence. hit rate 4% among 4,900. inhibition, % at 10 µM;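 active means thallium signal drop more than 5 SD beyond the mean of the no-compound control wells, seen in both duplicate plates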;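 further: signal is fluorescence rise after thallium addition divided by baseline fluorescence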
KCNK9 uninduced = non-induced cell nonspecific activity of KCNK9 modulators; shares compounds with KCNK9 block; non-induced KCNK9-HEK293, FluxOR thallium flux; inhibition, % at 10 µM; hit rate 40% among 4,900;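 active means thallium signal drop beyond 5 SD of the untreated control mean, on both duplicate plates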
Each line names hits and unclear results; the compound was inactive in the other large screens (follow-up assays come after a bar, where shown).

O=C(NCc1ccco1)/C(=C/c1ccccc1F)NC(=O)c1ccccc1	none
CCSC1=N/C(=C\c2ccc(C)s2)C(=O)S1	none
O=C(N/N=C/c1cn(-c2ccccc2)nc1-c1cc2ccccc2o1)c1ccncc1	none
COc1ccc(-n2c(SCC(=O)Nc3ccc4c(c3)OCO4)nc3ccccc3c2=O)cc1	KCNK9 block -9.3 | KCNK9 inh conf 38% | Kir2-1 spec inactive | KCNK9 uninduced 36%
Cc1nn(CC(=O)N2CCN(c3ccccn3)CC2)c(=O)c2cc3sccc3n12	none
O=C(N/N=C/c1cn(-c2ccccc2)nc1-c1cccs1)c1ccccc1F	KCNK3 inh -9.1, KCNK9 block -13, KCNQ1 inh 6 | KCNK9 inh conf 56% | Kir2-1 spec inactive | KCNK9 uninduced 30%
Cc1cc(C(=O)N/N=C/c2cc(Cl)cc([N+](=O)[O-])c2O)n[nH]1	none
CCSc1nc2c(sc3ccccc32)c(=O)n1C(C)C	KCNK9 block -11.1, hERG rescue 6.1, KCNQ1 pot 13 | KCNK9 inh conf 46.5% | Kir2-1 spec inactive | KCNK9 uninduced inactive
O=C1CCC(/C=C/c2ccccc2)=NN1Cc1ccc(Cl)c(Cl)c1	none | KCNK9 inh conf inactive | Kir2-1 spec inactive | KCNK9 uninduced inactive
CCCCCCCOC(=O)C[N+](C)(C)CCOC1CC2CCC1(C)C2(C)C (stereo not drawn)	KCNK9 block -11.4, KCNQ1 inh 13, Kir21 inh -8.24 | KCNK9 inh conf 54.5% | Kir2-1 spec 73.0% | KCNK9 uninduced 22.0%
COc1ccc(Cl)cc1NC(=O)COC(=O)Cc1cc(OC)c(OC)c(OC)c1	none (no result: KCNK9 block, KCNQ1 inh, hERG rescue, KCNQ1 pot, Kir21 inh)
O=C(N/N=C/c1ccccn1)c1cc(-c2ccc(Cl)cc2)nc2ccccc12	none
Cc1ccc(S(=O)(=O)N2CCCCC2)cc1NC(=O)COC(=O)Cc1ccc(Cl)cc1	none | KCNK9 inh conf inactive | Kir2-1 spec inactive | KCNK9 uninduced inactive
O=C(O)Cn1c(-c2ccccc2)cc2ccccc21	none
CC(=O)c1ccc2c(c1)N(C)c1ccccc1S2	none | KCNK9 inh conf inactive | Kir2-1 spec inactive | KCNK9 uninduced inactive
Cc1[nH]c2ccccc2c1-c1nc(-c2ccc(Cl)cc2)nnc1-c1ccccc1	none (no result: KCNK3 inh)
CC(c1ccncn1)N(C)C(=O)c1ccc2oc(Cc3ccccc3)nc2c1 (stereo not drawn)	none
OC1CCN(Cc2cccc3ccccc23)CC1	none
CC(=O)c1c(N2CCOCC2)[nH]c(-c2ccccc2)nc1=S	none
CCOc1ccc(NC(=O)C2CC(=O)OC2c2ccccc2)cc1 (stereo not drawn)	none
NC(=O)c1ccsc1NC(=O)COC(=O)Cc1ccccc1Cl	none (no result: KCNK9 block, KCNQ1 inh, hERG rescue, KCNQ1 pot, Kir21 inh)
Cc1cc(O)cc2c1C1CCC3(C)C(=O)CCC3C1C=C2 (stereo not drawn)	none (no result: KCNK9 block, KCNQ1 inh, hERG rescue, KCNQ1 pot, Kir21 inh)
COc1ccc(Cl)cc1Nc1nc(-c2sc(NC(=O)CC(C)C)nc2C)cs1	KCNK9 block -13.1 | KCNK9 inh conf 41.0% | Kir2-1 spec inactive | KCNK9 uninduced 34.5%
O=C(CN1C(=O)C2C3C=CC(C4CC34)C2C1=O)Nc1cnc2ccccc2c1 (stereo not drawn)	none
COC(=O)c1ccc(C23CC4(C2)[C@H](CN(C)[C@@H]4c2ccccc2)C3c2ccc(Cl)nc2)cc1 (stereo partly drawn)	none
C=CCn1c(SCc2c(C)noc2C)nc2ccccc2c1=O	none
